TRPC4 act: activators of mouse TRPC4 channel, primary screen, Fluo4 calcium, HEK293 TRPC4beta/mu-opioid cells; Fluo4 calcium fluorescence; active compounds read high; AID 2237, 2010; B-score at 10 µM; Short transient receptor potential channel 4 (Mus musculus), Q9QUQ5; 0.49% of 310,000 active;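 active = B-score above 5 SD of library B-scores, and initial fluorescence ratio not above library mean plus 5 SD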;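 note: positive B-score marks a calcium rise read as TRPC4 activation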
Target sequence (Q9QUQ5 whole entry, looked up): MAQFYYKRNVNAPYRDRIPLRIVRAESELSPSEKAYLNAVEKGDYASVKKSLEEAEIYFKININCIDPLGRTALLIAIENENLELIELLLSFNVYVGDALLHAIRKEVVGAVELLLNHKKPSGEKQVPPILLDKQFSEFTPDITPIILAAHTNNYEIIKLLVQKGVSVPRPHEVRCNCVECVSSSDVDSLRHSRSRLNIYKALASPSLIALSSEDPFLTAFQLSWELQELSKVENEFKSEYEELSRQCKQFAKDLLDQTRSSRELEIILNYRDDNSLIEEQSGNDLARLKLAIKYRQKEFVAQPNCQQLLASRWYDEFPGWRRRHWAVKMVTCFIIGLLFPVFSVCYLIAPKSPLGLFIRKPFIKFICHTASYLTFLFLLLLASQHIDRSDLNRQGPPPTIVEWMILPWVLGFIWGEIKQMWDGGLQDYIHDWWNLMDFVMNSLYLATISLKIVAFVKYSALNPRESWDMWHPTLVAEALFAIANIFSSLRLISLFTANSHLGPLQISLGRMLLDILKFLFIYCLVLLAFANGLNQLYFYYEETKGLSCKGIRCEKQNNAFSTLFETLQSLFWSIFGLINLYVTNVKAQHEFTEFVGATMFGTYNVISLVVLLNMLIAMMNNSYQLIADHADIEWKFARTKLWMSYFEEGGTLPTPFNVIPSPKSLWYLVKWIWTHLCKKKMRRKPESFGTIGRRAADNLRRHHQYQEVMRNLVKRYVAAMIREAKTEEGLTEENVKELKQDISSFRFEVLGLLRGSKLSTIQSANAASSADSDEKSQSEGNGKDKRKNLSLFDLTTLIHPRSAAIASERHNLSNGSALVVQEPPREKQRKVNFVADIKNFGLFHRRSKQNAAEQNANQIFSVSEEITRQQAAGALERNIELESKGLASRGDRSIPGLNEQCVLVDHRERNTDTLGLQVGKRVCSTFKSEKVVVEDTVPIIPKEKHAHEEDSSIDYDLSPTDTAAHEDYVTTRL
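Material: TRPC4beta and mu-opioid receptor HEK293 stable cells | Incubation: 45 min room-temperature Fluo4 loading, 110 s read | Detection: Kinetic Fluo4 calcium fluorescence | Measure: Integrated baseline-normalised fluorescence ratio, converted to per-well B score | Benchmarks: Low control buffer alone, high control maximal DAMGO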
TRPC4 block: inhibitors of mouse TRPC4 channel, primary screen, Fluo4 calcium, HEK293 TRPC4beta/mu-opioid cells; DAMGO-evoked Fluo4 calcium flux; active compounds read low; B-score at 10 µM; Short transient receptor potential channel 4 (Mus musculus), Q9QUQ5; 0.39% of 300,000 active;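 active = B-score over 3 SD under the library average, no early fluorescence shift, positive overall ratio signal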
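Assay system: TRPC4beta/mu-opioid receptor HEK293 cell line; compound dosing: single concentration per test compound; detection: Fluo4 Ca2+ flux fluorescence; evaluation: per-well B score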
TRPC6 inh: mouse TRPC6 channel inhibitors, primary screen, cell-based, HEK293, membrane potential dye | 1.1% of 310,000 active | B-score at 10 µM | AID 2553, 2010 | Short transient receptor potential channel 6 (Mus musculus), Q61143 | ACh-evoked depolarization; active compounds read low;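 active = B-score under library mean minus 3 SD, initial fluorescence not abnormally high, positive integrated signal ratio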;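 note: B-score derived from integrated fluorescence ratio over the kinetic read; more negative B-score means stronger inhibition of depolarization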
TRPC6 act: mouse TRPC6 channel activators, primary screen, cell-based, HEK293, membrane potential dye. HEK293-TRPC6 membrane potential dye fluorescence; active compounds read high. Short transient receptor potential channel 6 (Mus musculus), Q61143. B-score at 10 µM. 0.13% of 310,000 active;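 active = B-score of the integrated fluorescence ratio above library mean plus 3 SD, and starting fluorescence ratio within library mean plus 5 SD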;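 note: higher score means more depolarization so channel activation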
TRPC4 PAM: positive allosteric modulators of TRPC4, primary screen, cell-based, mouse TRPC4beta, HEK293 mu-opioid, Fluo-4 calcium; B-score at 10 µM; DAMGO EC20, Fluo-4 Ca2+ flux; active compounds read high; AID 2227, 2009; 0.42% of 310,000 active; Short transient receptor potential channel 4 (Mus musculus), Q9QUQ5;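 active = B-score of calcium response area above 5 SD of library B-scores, with initial fluorescence ratio within 5 SD of library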
TRPC4 spec 2: second selectivity test of TRPC6 inhibitors: effect on mouse TRPC4 | HEK293 TRPC4/MOR, membrane potential dye fluorescence; channel activated by saturating DAMGO dose | 42% of 920 active | shares compounds with TRPC6 inh | inhibition, % at 10 µM;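 active = compounds whose fluorescence signal differed from control wells by over 3 SD, either direction, in both duplicate plates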
TRPC4 spec: mouse TRPC4 modulation by TRPC6 hits, confirmation, selectivity assay for TRPC6 inhibitor project, cell-based, HEK293 TRPC4/mu-opioid, membrane potential dye; shares compounds with TRPC6 inh; membrane potential fluorescence; activity change, negative = inhibition, % at 10 µM; 61% of 920 active; AID 2777, 2010;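 active = rise or fall in signal beyond 3 SD of buffer-only wells in both replicate plates, either sign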;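 note: integrated kinetic ratio of fluorescence range over baseline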
HEK293 MPD ctr 2-1: nonspecific membrane potential effects, parental HEK293, confirmation, counter-screen for TRPC6 inhibitor project, cell-based, second counter screen; shares compounds with TRPC6 inh; parental HEK293 membrane potential dye fluorescence; maximal acetylcholine challenge after compound addition; signal change vs control, % at 10 µM; 31% of 920 active; AID 2779, 2010;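 active = membrane potential signal moving either way by over 3 SD of the maximum-effect control, in both duplicate plates, meaning non-specific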
HEK293 MPD ctr-1: membrane potential modulation in parental HEK293, confirmation, counter-screen for TRPC6 inhibitor project, cell-based; shares compounds with TRPC6 inh; parental HEK293 membrane potential dye fluorescence; membrane potential signal change, % at 10 µM; 60% of 920 active;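 active = membrane potential signal shifting up or down by more than 3 SD of buffer-only wells, on both duplicate plates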
HEK293 MPD ctr-2: parental HEK293 membrane potential modulation, confirmation, counter-screen for TRPC6 modulator project, cell-based. membrane potential dye fluorescence. 51% of 2,400 active. membrane potential signal change, % at 10 µM. shares compounds with TRPC6 inh;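 active = membrane potential signal moves up or down beyond 5 SD from buffer-only wells, on both duplicate plates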
HEK293 MPD ctr 2-2: second check of TRPC6 modulator effects in parental HEK293 cells; 14% of 2,400 active; inhibition, % at 10 µM; shares compounds with TRPC6 inh; membrane potential dye fluorescence; after compound, maximal acetylcholine stimulation;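 active = membrane potential signal drops by more than 5 SD from the mean control signal, in both duplicate plates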
TRPC4/MOR mod: TRPC4 modulation by TRPC6 hit compounds, confirmation, selectivity assay for TRPC6 modulator project, cell-based, HEK293 TRPC4/mu-opioid, membrane potential dye, mouse; shares compounds with TRPC6 inh; membrane potential fluorescence; 69% of 2,400 active; percent change from control (negative = decrease, positive = increase), % at 10 µM;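 active = membrane potential signal moved up or down beyond 5 SD of buffer control wells, in both duplicate plates, actives on both sides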
TRPC4/MOR inh 2: second selectivity test of TRPC6 modulators against mouse TRPC4; HEK293 TRPC4/mu-opioid, membrane potential dye fluorescence; stimulated with maximal-effect DAMGO; shares compounds with TRPC6 inh; inhibition, % at 10 µM; 55% of 2,400 active; AID 488928;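 active = drop in membrane potential signal beyond 5 SD of the control wells in both duplicate plates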;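 note: TRPC4 counter screen for TRPC6 hits run under conditions tuned for TRPC6 not TRPC4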
TRPC6 block conf: mouse TRPC6 channel inhibitors, confirmation, HEK293 cells, membrane potential dye, duplicate | shares compounds with TRPC6 inh | ACh-evoked depolarization | inhibition, % at 10 µM | 43% of 3,300 active | AID 488960, 2010;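 active = fluorescence ratio falls more than 5 SD below the full-stimulation control mean, in both duplicate runs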;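 note: integrated fluorescence ratio of peak minus minimum over baseline after agonist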
TRPC6 act conf: mouse TRPC6 channel activators, confirmation, HEK293 cells, membrane potential dye, duplicate. shares compounds with TRPC6 inh. HEK293-TRPC6 membrane potential dye fluorescence, FDSS. activation, % at 10 µM. 11% of 2,800 active. AID 488961, 2010;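 active = ratio signal rise beyond 5 SD above unstimulated control wells' mean, seen in both duplicate runs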
Large screens that a line does not name were inactive (follow-up assays come after a bar, where shown); ! = not active in a repeat. This is a sample that favours compounds with a hit; in the whole collection about 2.3% have one here.

Nc1c2c(nc3ccccc13)N(c1ccccc1)CC2	TRPC4 block -6, TRPC6 inh -7.96 | HEK293 MPD ctr-2 -129.5% | HEK293 MPD ctr 2-2 inactive | TRPC4/MOR mod -40.5% | TRPC4/MOR inh 2 85.0% | TRPC6 block conf 47.5% | TRPC6 act conf inactive
O=C(COc1cc2oc(=O)cc(-c3ccccc3)c2cc1Cl)NC(Cc1c[nH]c2ccc(O)cc12)C(=O)O (configuration not stated)	none
CCN1C(=O)/C(=C/N2CCc3ccccc32)SC1=S	none
COc1ccc(C(=O)C2CCCN(Cc3cccn3-c3ccc(Cl)cn3)C2)c(OC)c1 (configuration not stated)	TRPC6 inh -5.8 | HEK293 MPD ctr-2 134% | HEK293 MPD ctr 2-2 inactive | TRPC4/MOR mod 14% | TRPC4/MOR inh 2 89% | TRPC6 block conf 53%
CC(OC(=O)/C=C/c1ccc2ccccc2n1)C(=O)NCc1ccccc1 (configuration not stated)	none
Cc1c(O)c(CN2CCCC2)cc2c3c(c(=O)oc12)CCC3	TRPC6 inh -5 | HEK293 MPD ctr-2 -254% | HEK293 MPD ctr 2-2 inactive | TRPC4/MOR mod -46% | TRPC4/MOR inh 2 inactive | TRPC6 block conf inactive | TRPC6 act conf inactive
N=c1c2c(-c3ccccc3)c(-c3ccccc3)n(Cc3ccco3)c2ncn1CCO	TRPC6 inh -6.6 | HEK293 MPD ctr-2 123% | HEK293 MPD ctr 2-2 inactive | TRPC4/MOR mod 16% | TRPC4/MOR inh 2 80% | TRPC6 block conf 43%
CN(C)CCCN1c2ccccc2Sc2ccc(Cl)cc21	TRPC6 inh -5.6! | HEK293 MPD ctr-2 inactive | HEK293 MPD ctr 2-2 inactive | TRPC4/MOR mod 7.5% | TRPC4/MOR inh 2 78% | TRPC6 block conf 60% | TRPC6 act conf inactive
Nc1ccc2nc[nH]c2c1	none
[O-]/[N+](=C/c1cccnc1)c1ccc(Br)cc1	TRPC6 inh -6.03 | HEK293 MPD ctr-2 inactive | HEK293 MPD ctr 2-2 inactive | TRPC4/MOR mod inactive | TRPC4/MOR inh 2 inactive | TRPC6 block conf inactive | TRPC6 act conf inactive
COC(=O)c1sccc1NC(=O)c1c(F)c(F)c(F)c(F)c1F	none
O=C1/C(=C/c2cccc(O)c2)SC(=S)N1CC1CCCO1 (configuration not stated)	none
CC1CCN(C(=O)COc2ccc(S(=O)(=O)N3CCOCC3)cc2)CC1	none
Cc1cccn2c(=O)c3cc(C(=O)NCC4CCCO4)c(=N)n(C4CCCC4)c3nc12 (configuration not stated)	TRPC6 inh -5.8 | HEK293 MPD ctr-2 -82% | HEK293 MPD ctr 2-2 inactive | TRPC4/MOR mod -16% | TRPC4/MOR inh 2 32% | TRPC6 block conf inactive | TRPC6 act conf inactive
Cc1ccc(OCC(=O)NCCS(=O)(=O)N2CCN(c3ccccc3)CC2)cc1	none
COc1ccc(CC(=O)O/N=C(\N)c2ccccc2)cc1OC	none
CC(C)c1[nH]nc2c1C(Cc1ccccc1)C(C#N)=C(N)O2 (configuration not stated)	TRPC6 inh -6.4 | HEK293 MPD ctr-2 inactive | HEK293 MPD ctr 2-2 inactive | TRPC4/MOR mod inactive | TRPC4/MOR inh 2 inactive | TRPC6 block conf inactive | TRPC6 act conf inactive
N=c1c(-c2nc3ccccc3[nH]2)cc(C(=O)c2cccs2)nn1-c1ccccc1	TRPC6 inh -7.7 | TRPC4 spec 2 58% | TRPC4 spec -14% | HEK293 MPD ctr 2-1 inactive | HEK293 MPD ctr-1 -179% | TRPC6 block conf 68% | TRPC6 act conf inactive
Cc1ccc(OCC(=O)NNC(=O)c2cccnc2)cc1C	TRPC6 inh -5.7 | HEK293 MPD ctr-2 inactive | HEK293 MPD ctr 2-2 inactive | TRPC4/MOR mod inactive | TRPC4/MOR inh 2 inactive | TRPC6 block conf inactive | TRPC6 act conf inactive
C=CCC1(N(C(C)=O)c2ccccc2C)CCCCC1	TRPC6 inh -9.4 | TRPC4 spec 2 inactive | TRPC4 spec -0.4% | HEK293 MPD ctr 2-1 inactive | HEK293 MPD ctr-1 0.5% | TRPC6 block conf inactive | TRPC6 act conf inactive
Cc1ccnc(NC(=O)COc2ccc3c(c2)CCC3)c1	none
Cc1cccc(NC(=O)CN2C(=O)NC3(CCCC3)C2=O)n1	none
O=C(CC(=O)NC1CCCCC1)N/N=C/c1ccccc1[N+](=O)[O-]	none
N#Cc1nc(Cc2cccc3ccccc23)oc1NCCN1CCCCC1	TRPC6 inh -5.2 | HEK293 MPD ctr-2 106% | HEK293 MPD ctr 2-2 inactive | TRPC4/MOR mod 10% | TRPC4/MOR inh 2 63% | TRPC6 block conf inactive

From PubChem BioAssay
